Results reported in ChEMBL document CHEMBL4011643, “Triaryl Benzimidazoles as a New Class of Antibacterial Agents against Resistant Pathogenic Microorganisms” (J Med Chem, 2017).
In brackets after ≈: the same amount, converted by molar mass.

What was measured:
Klebsiella pneumoniae [1] = assay: Antibacterial activity against Klebsiella pneumoniae M6 after 20 hrs by broth microdilution method; assay type: functional; settings: M6, 20 h
Summary of the method: (§1)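 Broth microdilution in Tryptic Soy Broth, done in triplicate. Growth was read as OD600 after 20 h. MIC is the lowest drug concentration giving OD600 below 0.1.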

Klebsiella pneumoniae [2] = assay: Antibacterial activity against Klebsiella pneumoniae NCTC 13368 after 20 hrs in the presence of PMBN by broth microdilution method; assay type: functional; settings: NCTC 13368, 20 h; summary of the method: as §1
Enterococcus faecium = assay: Antibacterial activity against vancomycin-resistant Enterococcus faecium NCTC 12204 after 20 hrs by broth microdilution method; assay type: functional; settings: NCTC 12204, 20 h
Summary of the method: (§2)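 Broth microdilution in Tryptic Soy Broth; growth read as OD600 after 20 h. MIC taken as the lowest drug concentration giving OD600 below 0.1. Run in triplicate.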

Klebsiella pneumoniae [3] = assay: Ratio of MIC for Klebsiella pneumoniae M6 in absence of Pa-beta-N to MIC for Klebsiella pneumoniae M6 in presence of Pa-beta-N; assay type: functional
Summary of the method: (§3)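 Both MICs were by TSB broth microdilution, with an OD600 <0.1 cutoff at 20 h.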

Acinetobacter baumannii [4] = assay: Antibacterial activity against Acinetobacter baumannii AYE after 20 hrs in the presence of PMBN by broth microdilution method; assay type: functional; summary of the method: as §1
Acinetobacter baumannii [5] = assay: Antibacterial activity against Acinetobacter baumannii ATCC 17978 after 20 hrs in the presence of PMBN by broth microdilution method; assay type: functional; settings: ATCC 17978, 20 h; summary of the method: as §1
Acinetobacter baumannii [6] = assay: Ratio of MIC for Acinetobacter baumannii ATCC 17978 in absence of Pa-beta-N to MIC for Acinetobacter baumannii ATCC 17978 in presence of Pa-beta-N; assay type: functional; summary of the method: as §3
[7] = Stabilization of FAM/TAMRA-labeled AT-rich DNA duplex (unknown origin) assessed as change in melting temperature at 5 uM by FRET-based assay
Summary of the method: (§4)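 FRET melting of a FAM/TAMRA-labelled AT-rich oligonucleotide, 400 nM working solution in 50 mM potassium, 50 mM cacodylate, pH 7.4. DNA was annealed at 85 °C for 6 min, then held at 25 °C for 5 h, and mixed 1:1 with sample. Fluorescence was read every 0.5 °C from 30 to 100 °C, with a 30 s hold per step. ΔTm is measured against the blank, in triplicate.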

Klebsiella pneumoniae [8] = assay: Ratio of MIC for Klebsiella pneumoniae NCTC 13368 in absence of Pa-beta-N to MIC for Klebsiella pneumoniae NCTC 13368 in presence of Pa-beta-N; assay type: functional; summary of the method: as §3
Staphylococcus aureus [9] = assay: Antibacterial activity against methicillin-resistant Staphylococcus aureus MRSA252 after 20 hrs by broth microdilution method; assay type: functional; settings: MRSA252, 20 h; summary of the method: as §2
Klebsiella pneumoniae [10] = assay: Antibacterial activity against Klebsiella pneumoniae NCTC 13368 after 20 hrs by broth microdilution method; assay type: functional; settings: NCTC 13368, 20 h; summary of the method: as §1
Acinetobacter baumannii [11] = assay: Ratio of MIC for Acinetobacter baumannii ATCC 17978 in absence of PMBN to MIC for Acinetobacter baumannii ATCC 17978 in presence of PMBN; assay type: functional
Summary of the method: (§5)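 Fold change: MIC without divided by MIC with 30 μg/mL PMBN. Both MICs were by TSB broth microdilution, with an OD600 <0.1 cutoff at 20 h.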

Acinetobacter baumannii [12] = assay: Antibacterial activity against Acinetobacter baumannii ATCC 17978 after 20 hrs by broth microdilution method; assay type: functional; settings: ATCC 17978, 20 h; summary of the method: as §1
Pseudomonas aeruginosa [13] = assay: Ratio of MIC for Pseudomonas aeruginosa NCTC 13437 in absence of PMBN to MIC for Pseudomonas aeruginosa NCTC 13437 in presence of PMBN; assay type: functional; summary of the method: as §5
Pseudomonas aeruginosa [14] = assay: Antibacterial activity against Pseudomonas aeruginosa NCTC 13437 after 20 hrs by broth microdilution method; assay type: functional; settings: NCTC 13437, 20 h; summary of the method: as §1
Acinetobacter baumannii [15] = assay: Ratio of MIC for Acinetobacter baumannii AYE in absence of Pa-beta-N to MIC for Acinetobacter baumannii AYE in presence of Pa-beta-N; assay type: functional; summary of the method: as §3
Enterococcus faecalis [16] = assay: Antibacterial activity against vancomycin-sensitive Enterococcus faecalis NCTC 775 after 20 hrs by broth microdilution method; assay type: functional; settings: NCTC 775, 20 h; summary of the method: as §1
Acinetobacter baumannii [17] = assay: Antibacterial activity against Acinetobacter baumannii AYE after 20 hrs by broth microdilution method; assay type: functional; summary of the method: as §1
Pseudomonas aeruginosa [18] = assay: Antibacterial activity against Pseudomonas aeruginosa PAO1 after 20 hrs by broth microdilution method; assay type: functional; settings: PAO1, 20 h; summary of the method: as §1
Klebsiella pneumoniae [19] = assay: Antibacterial activity against Klebsiella pneumoniae M6 after 20 hrs in the presence of PMBN by broth microdilution method; assay type: functional; settings: M6, 20 h; summary of the method: as §1
Enterococcus faecalis [20] = assay: Bactericidal activity against vancomycin-resistant Enterococcus faecalis NCTC 12201 assessed as time required to kill bacteria by >6 log10CFU/ml at 4 times MIC by Miles Misra dilution method; assay type: functional
Summary of the method: (§6)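 Flasks of TSB inoculated at ~10^6 cfu/mL, compound added at 4 × MIC, shaken at 200 rpm and 37 °C. Samples taken at 1, 2, 4, 6 and 24 h and plated by Miles Misra dilution for CFU/mL. Bactericidal means a loss of >3 log CFU/mL. Three independent repeats, error bars SD.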

Acinetobacter baumannii [21] = assay: Antibacterial activity against Acinetobacter baumannii ATCC 17978 after 20 hrs in the presence of Pa-beta-N and magnesium ions by broth microdilution method; assay type: functional; settings: ATCC 17978, 20 h; summary of the method: as §1
Staphylococcus aureus [22] = assay: Inhibition of Staphylococcus aureus DNA gyrase assessed as reduction in pNO1 supercoiling at 0.5 ug/mL by fluorescent dye-based assay
Summary of the method: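 Supercoiling plate assay run per the kit instructions. S. aureus gyrase was incubated with compound and plasmid pNO1. Negatively supercoiled plasmid was captured by a triplex-forming oligonucleotide, stained with a fluorescent dye and read by fluorescence (excitation 485 nm). Percent inhibition was reported.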

Pseudomonas aeruginosa [23] = assay: Antibacterial activity against Pseudomonas aeruginosa PAO1 after 20 hrs in the presence of PMBN by broth microdilution method; assay type: functional; settings: PAO1, 20 h; summary of the method: as §1
Klebsiella pneumoniae [24] = assay: Antibacterial activity against Klebsiella pneumoniae M6 after 20 hrs in the presence of Pa-beta-N and magnesium ions by broth microdilution method; assay type: functional; settings: M6, 20 h; summary of the method: as §1
[25] = Cytotoxicity against human HeLa cells assessed as cell viability at 25 uM after 24 hrs by MTT assay; assay type: cell-based; settings: read-out: Activity
Summary of the method: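 HeLa cells, 10000 per well, were grown at 37 °C in 5% CO2 and allowed to settle for 24 h. Compound was then added in triplicate for 24 h of continuous exposure. Viability was read by MTT colorimetry, with absorbance at 570 nm.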

Staphylococcus aureus [26] = assay: Antibacterial activity against methicillin-resistant Staphylococcus aureus EMRSA-15 after 20 hrs by broth microdilution method; assay type: functional; settings: EMRSA-15, 20 h; summary of the method: as §2
Acinetobacter baumannii [27] = assay: Antibacterial activity against Acinetobacter baumannii AYE after 20 hrs in the presence of Pa-beta-N and magnesium ions by broth microdilution method; assay type: functional; summary of the method: as §1
[28] = Stabilization of FAM/TAMRA-labeled AT-rich DNA duplex (unknown origin) assessed as change in melting temperature at 1 uM by FRET-based assay; summary of the method: as §4
Staphylococcus aureus [29] = assay: Antibacterial activity against methicillin-sensitive Staphylococcus aureus ATCC 9144 after 20 hrs by broth microdilution method; assay type: functional; settings: ATCC 9144, 20 h; summary of the method: as §1
Pseudomonas aeruginosa [30] = assay: Ratio of MIC for Pseudomonas aeruginosa NCTC 13437 in absence of Pa-beta-N to MIC for Pseudomonas aeruginosa NCTC 13437 in presence of Pa-beta-N; assay type: functional; summary of the method: as §3
Acinetobacter baumannii [31] = assay: Ratio of MIC for Acinetobacter baumannii AYE in absence of PMBN to MIC for Acinetobacter baumannii AYE in presence of PMBN; assay type: functional; summary of the method: as §5
Pseudomonas aeruginosa [32] = assay: Antibacterial activity against Pseudomonas aeruginosa NCTC 13437 after 20 hrs in the presence of PMBN by broth microdilution method; assay type: functional; settings: NCTC 13437, 20 h; summary of the method: as §1
Pseudomonas aeruginosa [33] = assay: Antibacterial activity against Pseudomonas aeruginosa PAO1 after 20 hrs in the presence of Pa-beta-N and magnesium ions by broth microdilution method; assay type: functional; settings: PAO1, 20 h; summary of the method: as §1
Pseudomonas aeruginosa [34] = assay: Antibacterial activity against Pseudomonas aeruginosa NCTC 13437 after 20 hrs in the presence of Pa-beta-N and magnesium ions by broth microdilution method; assay type: functional; settings: NCTC 13437, 20 h; summary of the method: as §1
Pseudomonas aeruginosa [35] = assay: Ratio of MIC for Pseudomonas aeruginosa PAO1 in absence of PMBN to MIC for Pseudomonas aeruginosa PAO1 in presence of PMBN; assay type: functional; summary of the method: as §5
Staphylococcus aureus [36] = assay: Bactericidal activity against methicillin-resistant Staphylococcus aureus EMRSA-15 assessed as time required to kill bacteria by >6 log10CFU/ml at 4 times MIC by Miles Misra dilution method; assay type: functional; summary of the method: as §6
Enterococcus faecalis [37] = assay: Antibacterial activity against vancomycin-resistant Enterococcus faecalis NCTC 12201 after 20 hrs by broth microdilution method; assay type: functional; settings: NCTC 12201, 20 h; summary of the method: as §2
Klebsiella pneumoniae [38] = assay: Ratio of MIC for Klebsiella pneumoniae M6 in absence of PMBN to MIC for Klebsiella pneumoniae M6 in presence of PMBN; assay type: functional; summary of the method: as §5
Klebsiella pneumoniae [39] = assay: Antibacterial activity against Klebsiella pneumoniae NCTC 13368 after 20 hrs in the presence of Pa-beta-N and magnesium ions by broth microdilution method; assay type: functional; settings: NCTC 13368, 20 h; summary of the method: as §1
Klebsiella pneumoniae [40] = assay: Ratio of MIC for Klebsiella pneumoniae NCTC 13368 in absence of PMBN to MIC for Klebsiella pneumoniae NCTC 13368 in presence of PMBN; assay type: functional; summary of the method: as §5

Work on Cc1nc2ccc(C(=O)Nc3cccc(-c4ccc(-n5c(C)nc6cc(C(=O)NCCCN(C)C)ccc65)nc4)c3)cc2[nH]1 yielded an MIC (Klebsiella pneumoniae [1]) of 32 mg/L (≈ 54.5 µM), an MIC (Klebsiella pneumoniae [2]) of 16 mg/L and an MIC (Enterococcus faecium) of 0.5 mg/L (≈ 0.852 µM). For the same molecule, the Ratio (Klebsiella pneumoniae [3]) was “>=4”, the MIC (Acinetobacter baumannii [4]) was 8 mg/L and the MIC (Acinetobacter baumannii [5]) was 8 mg/L. The Ratio (Acinetobacter baumannii [6]) was 2 - 4, the deltaTm [7] was 2.1 °C and the Ratio (Klebsiella pneumoniae [8]) was 2 - 4. The MIC (Staphylococcus aureus [9]) was 2 mg/L (≈ 3.41 µM), the MIC (Klebsiella pneumoniae [10]) was greater than 32 mg/L and the Ratio (Acinetobacter baumannii [11]) was 2. The MIC (Acinetobacter baumannii [12]) was 16 mg/L (≈ 27.3 µM), the Ratio (Pseudomonas aeruginosa [13]) was greater than 16 and the MIC (Pseudomonas aeruginosa [14]) was greater than 32 mg/L. The Ratio (Acinetobacter baumannii [15]) was 2 - 4, the MIC (Enterococcus faecalis [16]) was 0.5 mg/L (≈ 0.852 µM) and the MIC (Acinetobacter baumannii [17]) was 16 mg/L (≈ 27.3 µM). For the same molecule, the MIC (Pseudomonas aeruginosa [18]) was greater than 32 mg/L, the MIC (Klebsiella pneumoniae [19]) was 8 mg/L and the Time (Enterococcus faecalis [20]) was 2 h. It also gave an MIC (Acinetobacter baumannii [21]) of 8 mg/L, an inhibition (Staphylococcus aureus [22]) of 65.2% and an MIC (Pseudomonas aeruginosa [23]) of 4 mg/L. For the same molecule, the MIC (Klebsiella pneumoniae [24]) was 8 mg/L, the viability at 24 h, 25 µM [25] was greater than 98% and the MIC (Staphylococcus aureus [26]) was 0.5 mg/L (≈ 0.852 µM). The MIC (Acinetobacter baumannii [27]) was 8 mg/L, the deltaTm [28] was 0.4 °C and the MIC (Staphylococcus aureus [29]) was 0.25 mg/L (≈ 0.426 µM). For the same molecule, the Ratio (Pseudomonas aeruginosa [30]) was 2 - 4, the Ratio (Acinetobacter baumannii [31]) was 2 and the MIC (Pseudomonas aeruginosa [32]) was 4 mg/L. It also gave an MIC (Pseudomonas aeruginosa [33]) greater than 32 mg/L, an MIC (Pseudomonas aeruginosa [34]) of 16 to 32 mg/L and a Ratio (Pseudomonas aeruginosa [35]) greater than 16. It also gave a Time (Staphylococcus aureus [36]) of 2 h, an MIC (Enterococcus faecalis [37]) of 0.25 mg/L (≈ 0.426 µM) and a Ratio (Klebsiella pneumoniae [38]) of 4. It also gave an MIC (Klebsiella pneumoniae [39]) of 32 mg/L and a Ratio (Klebsiella pneumoniae [40]) of 4.

Cc1nc2cc(C(=O)NCCCN(C)C)ccc2n1-c1ccc(-c2cccc(N)c2)cn1 gave an MIC (Staphylococcus aureus [26]) greater than 128 mg/L and an MIC (Enterococcus faecalis [37]) greater than 128 mg/L.

Molecule CN[C@H](CC(C)C)C(=O)N[C@H]1C(=O)N[C@@H](CC(N)=O)C(=O)N[C@H]2C(=O)N[C@H]3C(=O)N[C@H](C(=O)N[C@H](C(=O)O)c4cc(O)cc(O)c4-c4cc3ccc4O)[C@H](O)c3ccc(c(Cl)c3)Oc3cc2cc(c3O[C@@H]2O[C@H](CO)[C@@H](O)[C@H](O)[C@H]2O[C@H]2C[C@](C)(N)[C@H](O)[C@H](C)O2)Oc2ccc(cc2Cl)[C@H]1O [VANCOMYCIN] has an MIC (Enterococcus faecium) greater than 128 mg/L, an MIC (Enterococcus faecalis [16]) of 1 mg/L (≈ 0.69 µM) and an MIC (Enterococcus faecalis [37]) greater than 128 mg/L.
